Source: ChEMBL document CHEMBL1649179, “Pharmacokinetics of LB80331 and LB80317 following oral administration of LB80380, a new antiviral agent for chronic hepatitis B (CHB), in healthy adult subjects, CHB patients, and mice” (Antimicrob Agents Chemother, 2009)

Tests used:
Homo sapiens [1] = assay: Tmax in high fat diet fed healthy human assessed as (1-((2-amino-9H-purin-9-yl)methyl)cyclopropoxy)me assessed as (1-((2-amino-9H-purin-9-yl)methyl)cyclopropoxy)me at 60 mg, po administered as single dose by LC-MS analysis; assay type: ADME, organism-based; settings: in vivo
Procedure, shortened: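 Healthy subjects received a single oral 60-mg dose after a high-fat breakfast or after an overnight fast. Plasma LB80331 was assayed by validated LC-MS/MS (LLOQ 5 ng/ml; intra- and interassay precision and accuracy <10%). Tmax was obtained by noncompartmental analysis.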

Homo sapiens [2] = assay: Tmax in chronic hepatitis B virus infected patient assessed as (1-((2-amino-9H-purin-9-yl)methyl)cyclopropoxy)me at 240 mg, po qd for 4 weeks by LC-MS analysis; assay type: ADME, organism-based; settings: in vivo, 672 h
Procedure, shortened: (§1)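 Daily oral LB80380 was given to CHB patients over 4 weeks. Blood was drawn on day 1 and at steady state (weeks 2–4), predose and 0.5–24 h postdose. Plasma LB80331 (LLOQ 5 ng/ml) and LB80317 (LLOQ 10 ng/ml) were measured by LC-MS/MS after protein-precipitation extraction. Tmax was taken by noncompartmental analysis.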

Homo sapiens [3] = assay: Tmax in chronic hepatitis B virus infected patient assessed as (1-((2-amino-9H-purin-9-yl)methyl)cyclopropoxy)me at 30 mg, po administered as single dose by LC-MS analysis; assay type: ADME, organism-based; settings: in vivo; procedure, shortened: as §1
Homo sapiens [4] = assay: Half life in chronic hepatitis B virus infected patient assessed as (1-((2-amino-9H-purin-9-yl)methyl)cyclopropoxy)me at 120 mg, po qd for 4 weeks by LC-MS analysis; assay type: ADME, organism-based; settings: in vivo, 672 h
Procedure, shortened: (§2)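 CHB patients given LB80380 orally once daily for 4 weeks. Plasma was sampled on day 1 and at steady state (weeks 2–4), predose and 0.5, 1, 2, 3, 4, 6, 8 and 24 h postdose. LB80331 was measured by validated LC-MS/MS (LLOQ 5 ng/ml). Terminal-phase apparent t1/2 came from noncompartmental analysis and was flagged if extrapolated AUC exceeded 20% of AUC0-24.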

Homo sapiens [5] = assay: Cmax in chronic hepatitis B virus infected patient assessed as (1-((2-amino-9H-purin-9-yl)methyl)cyclopropoxy)me at 120 mg, po administered as single dose by LC-MS analysis; assay type: ADME, organism-based; design: dose 120 mg, route oral; settings: in vivo
Procedure, shortened: (§3)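 CHB patients (HBsAg/HBeAg positive), six per dose cohort, given a first oral dose on day 1. Plasma sampled at baseline. Analysis by validated LC-MS/MS after protein precipitation with a stable-isotope internal standard; LLOQ 5 ng/ml for LB80331. Noncompartmental analysis gives Cmax and AUC0-∞.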

Homo sapiens [6] = assay: Half life in chronic hepatitis B virus infected patient assessed as (1-((2-amino-9H-purin-9-yl)methyl)cyclopropoxy)me at 240 mg, po qd for 4 weeks by LC-MS analysis; assay type: ADME, organism-based; settings: in vivo, 672 h; procedure, shortened: as §2
Homo sapiens [7] = assay: Oral clearance in chronic hepatitis B virus infected patient assessed as (1-((2-amino-9H-purin-9-yl)methyl)cyclopropoxy)me at 240 mg, po qd for 4 weeks by LC-MS analysis; assay type: ADME, organism-based; settings: in vivo, 672 h
Procedure, shortened: (§4)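 Oral LB80380 was given once daily for 4 weeks to CHB patients. Plasma LB80331 was quantified by validated LC-MS/MS after protein precipitation, with stable-isotope internal standard, at baseline and steady state (weeks 2–4), 0–24 h postdose. Noncompartmental CL/F was calculated as dose (adjusted for LB80380/LB80331 molecular weights) divided by AUC (AUC0-∞ single dose; AUC0-24 steady state).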

Homo sapiens [8] = assay: Oral clearance in chronic hepatitis B virus infected patient assessed as (1-((2-amino-9H-purin-9-yl)methyl)cyclopropoxy)me at 30 mg, po qd for 4 weeks by LC-MS analysis; assay type: ADME, organism-based; settings: in vivo, 672 h; procedure, shortened: as §4
Homo sapiens [9] = assay: Half life in chronic hepatitis B virus infected patient assessed as (1-((2-amino-9H-purin-9-yl)methyl)cyclopropoxy)me at 60 mg, po administered as single dose by LC-MS analysis; assay type: ADME, organism-based; settings: in vivo; procedure, shortened: as §2
Homo sapiens [10] = assay: Oral clearance in chronic hepatitis B virus infected patient assessed as (1-((2-amino-9H-purin-9-yl)methyl)cyclopropoxy)me at 120 mg, po qd for 4 weeks by LC-MS analysis; assay type: ADME, organism-based; settings: in vivo, 672 h; procedure, shortened: as §4
Liver [11] = assay: Cmax in CD-1 mouse liver assessed as (1-((2-amino-9H-purin-9-yl)methyl)cyclopropoxy)me at 30 mg/kg, po administered as single dose by LC-MS analysis; assay type: ADME, organism-based; design: dose 30 mg/kg, route oral; settings: in vivo
Procedure, shortened: (§5)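 Male CD-1 mice given a single oral dose in 100% PEG 400. Samples extracted with perchloric acid and neutralized with ammonium bicarbonate. One aliquot assayed for the free analyte; the other treated with calf intestinal phosphatase to give the total including di-/triphosphates. Analysis by LC-MS/MS.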

Homo sapiens [12] = assay: Half life in chronic hepatitis B virus infected patient assessed as (1-((2-amino-9H-purin-9-yl)methyl)cyclopropoxy)me at 240 mg, po administered as single dose by LC-MS analysis; assay type: ADME, organism-based; settings: in vivo; procedure, shortened: as §2
Homo sapiens [13] = assay: Tmax in chronic hepatitis B virus infected patient assessed as (1-((2-amino-9H-purin-9-yl)methyl)cyclopropoxy)me at 240 mg, po administered as single dose by LC-MS analysis; assay type: ADME, organism-based; settings: in vivo; procedure, shortened: as §1
Homo sapiens [14] = assay: Cmax in high fat diet fed healthy human assessed as (1-((2-amino-9H-purin-9-yl)methyl)cyclopropoxy)me at 60 mg, po administered as single dose by LC-MS analysis; assay type: ADME, organism-based; design: dose 60 mg, route oral; settings: in vivo
Procedure, shortened: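 Healthy subjects given a single oral dose after an overnight fast or after a high-fat breakfast. Plasma LB80331 measured by validated LC-MS/MS (LLOQ 5 ng/ml) after protein precipitation. Cmax by noncompartmental analysis.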

Plasma [15] = assay: Half life in CD-1 mouse plasma assessed as (1-((2-amino-9H-purin-9-yl)methyl)cyclopropoxy)me at 30 mg/kg, po administered as single dose by LC-MS analysis; assay type: ADME, organism-based; design: dose 30 mg/kg, route oral; settings: in vivo; procedure, shortened: as §5
Homo sapiens [16] = assay: Half life in chronic hepatitis B virus infected patient assessed as (1-((2-amino-9H-purin-9-yl)methyl)cyclopropoxy)me at 120 mg, po administered as single dose by LC-MS analysis; assay type: ADME, organism-based; settings: in vivo; procedure, shortened: as §2
Homo sapiens [17] = assay: AUC (0 to infinity) in chronic hepatitis B virus infected patient assessed as (1-((2-amino-9H-purin-9-yl)methyl)cyclopropoxy)me at 60 mg, po administered as single dose by LC-MS analysis; assay type: ADME, organism-based, Plasma; design: dose 60 mg, time infinity, route oral; settings: in vivo; procedure, shortened: as §3
Plasma [18] = assay: Tmax in CD-1 mouse plasma assessed as (1-((2-amino-9H-purin-9-yl)methyl)cyclopropoxy)me at 30 mg/kg, po administered as single dose by LC-MS analysis; assay type: ADME, organism-based; design: dose 30 mg/kg, route oral; settings: in vivo
Procedure, shortened: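 Male CD-1 mice received 30 mg/kg orally in 100% PEG 400. Plasma and snap-frozen liver were taken from 3 mice per time point at 1, 2, 4, 6, 10, 24 and 36 h. Samples were extracted with perchloric acid and neutralized with ammonium bicarbonate. Free LB80331/LB80317 was measured directly by LC-MS/MS; total, including di- and triphosphates, was measured after calf intestinal phosphatase treatment.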

Liver [19] = assay: Cmax in CD-1 mouse liver assessed as di- and triphosphates of (1-((2-amino-9H-purin-9-yl)methyl)cyclopropoxy)me at 30 mg/kg, po administered as single dose by LC-MS analysis; assay type: ADME, organism-based; design: dose 30 mg/kg, route oral; settings: in vivo; procedure, shortened: as §5
Homo sapiens [20] = assay: Tmax in chronic hepatitis B virus infected patient assessed as (1-((2-amino-9H-purin-9-yl)methyl)cyclopropoxy)me at 120 mg, po qd for 4 weeks by LC-MS analysis; assay type: ADME, organism-based; settings: in vivo, 672 h; procedure, shortened: as §1
Homo sapiens [21] = assay: Cmax in chronic hepatitis B virus infected patient assessed as (1-((2-amino-9H-purin-9-yl)methyl)cyclopropoxy)me at 30 mg, po administered as single dose by LC-MS analysis; assay type: ADME, organism-based; design: dose 30 mg, route oral; settings: in vivo; procedure, shortened: as §3

Tmax (Homo sapiens [1]): 4 h | Tmax (Homo sapiens [2]): 2 h | Tmax (Homo sapiens [3]): 1.5 h | t1/2 (Homo sapiens [4]): 3.1 h | Cmax (Homo sapiens [5]): 0.805 µg/mL | t1/2 (Homo sapiens [6]): 3.3 h | CL/F (Homo sapiens [7]): 416 mL/min | CL/F (Homo sapiens [8]): 289 mL/min | t1/2 (Homo sapiens [9]): 3 h | CL/F (Homo sapiens [10]): 304 mL/min | Cmax (Liver [11]): 44 µM | t1/2 (Homo sapiens [12]): 3 h | Tmax (Homo sapiens [13]): 2 h | Cmax (Homo sapiens [14]): 0.246 µg/mL | t1/2 (Plasma [15]): 2 h | t1/2 (Homo sapiens [16]): 3 h | AUC (Homo sapiens [17]): 2.344 µg·h/mL | Tmax (Plasma [18]): 1 h | Cmax (Liver [19]): 17 µM | Tmax (Homo sapiens [20]): 1 h | Cmax (Homo sapiens [21]): 0.2 µg/mL
SMILES: Nc1ncc2ncn(CC3(OCP(=O)(O)O)CC3)c2n1 [BESIFOVIR]
